In ChEMBL document CHEMBL3763156, “Imidazole-based pinanamine derivatives: Discovery of dual inhibitors of the wild-type and drug-resistant mutant of the influenza A virus” (Eur J Med Chem, 2016):

Key:
Influenza A virus [1] = assay: Antiviral activity against amantadine-sensitive Influenza A virus A/HK/68 (H3N2) expressing wild type M2 ion channel infected in MDCK cells assessed as protection against virus induced cytopathic effect after 48 hrs by microscopic analysis; assay type: functional, organism-based, Influenza A virus (A/Hong Kong/1/1968(H3N2))
Summary of the method: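 MDCK cells were grown 24 h to a confluent monolayer and rinsed twice. They were infected with 100 TCID50 virus for 2 h at 37 °C in 5% CO2, and the inoculum was removed. Serial two-fold compound dilutions in DMEM with 1.5 µg/mL trypsin were added for 48 h at 34 °C in 5% CO2. CPE percentage was scored microscopically. IC50 came from non-linear regression, as the mean of 2–3 determinations.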

[2] = Cytotoxicity against MDCK cells assessed as cell viability after 48 hrs by MTT assay; assay type: cell-based, Canis lupus familiaris; conditions: dog
Summary of the method: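 Uninfected MDCK cells were exposed to various compound concentrations for 48 h. MTT was added from a 5 mg/mL stock for 4 h at 37 °C, stopped with DMSO, and read at 490 nm. CC50 was calculated by the Reed–Muench method, as the mean of 2–3 determinations.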

Influenza A virus [3] = assay: Antiviral activity against amantadine-sensitive Influenza A virus A/HK/68 (H3N2) expressing wild type M2 ion channel infected in MDCK cells assessed as cell viability after 48 hrs by MTT assay; assay type: functional, organism-based, Influenza A virus (A/Hong Kong/1/1968(H3N2))
Summary of the method: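 Infected MDCK cells were given compound for 48 h, and the CPE-based result was confirmed by MTT viability. MTT was added from a 5 mg/mL stock for 4 h at 37 °C, stopped with DMSO, and read as absorbance at 490 nm. The 50% effective concentration was calculated by the Reed–Muench method, as the mean of 2–3 determinations.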

[4] = molecular target: Matrix protein 2 (Influenza A virus (A/Udorn/307/1972(H3N2))) (UniProt P0DOF8); assay: Inhibition of Influenza A virus wild type M2 ion channel expressed in 293Trex cells at 100 uM after 2 mins by patch clamp assay; assay type: cell-based
[5] = molecular target: Matrix protein 2 (Influenza A virus (A/Udorn/307/1972(H3N2))) (UniProt P0DOF8); assay: Inhibition of Influenza A virus wild type M2 ion channel expressed in Xenopus oocytes at 100 uM after 2 mins by two-electrode voltage clamp assay; assay type: cell-based
Summary of the method: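 A/M2 channel (S31N for line 7, wild type for line 9) was expressed in Xenopus oocytes and recorded by two-electrode voltage clamp. Compound was applied at 100 µM, and the percentage inhibition of channel current was taken after 2 min. Values are mean ± SD.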

[6] = Influenza A virus, MDCK, 48 h, read-out: IC50

SMILES | IC50 (Influenza A virus [1]; mdck) | CC50 at 48 h [2] | IC50 (Influenza A virus [3]) | IC50 (Influenza A virus [1]; [6]) | inhibition [4] | inhibition [5]
C[C@@H]1[C@H]2C[C@@H](C[C@H]1NCc1cnc(C3CCCC3)[nH]1)C2(C)C | Not Active | 37.2 µM | – | – | – | –
CC(C)c1ncc(CN[C@@H]2C[C@@H]3C[C@H]([C@H]2C)C3(C)C)[nH]1 | Not Active | 114 µM | – | – | – | –
C[C@@H]1[C@H]2C[C@@H](C[C@H]1NCc1cnc(C3CC3)[nH]1)C2(C)C | Not Active | 94.5 µM | – | – | – | –
C[C@@H]1[C@H]2C[C@@H](C[C@H]1NCc1cnc(-c3ccccc3)[nH]1)C2(C)C | – | 79.9 µM | 10.7 µM | 7.6 µM | – | –
C[C@@H]1[C@H]2C[C@@H](C[C@H]1NCc1cnc(-c3cccs3)[nH]1)C2(C)C | Not Active | 75.6 µM | – | – | – | –
CCc1nc[nH]c1CN[C@@H]1C[C@@H]2C[C@H]([C@H]1C)C2(C)C | – | 180 µM | 6.7 µM | 5.8 µM | – | –
CCc1ncc(CN[C@@H]2C[C@@H]3C[C@H]([C@H]2C)C3(C)C)[nH]1 | Not Active | 137 µM | – | – | – | –
Cc1nc[nH]c1CN[C@@H]1C[C@@H]2C[C@H]([C@H]1C)C2(C)C | – | 252 µM | – | 3.2 µM | 95.8% | –
Cc1nc(C2CC2)[nH]c1CN[C@@H]1C[C@@H]2C[C@H]([C@H]1C)C2(C)C | – | 74.9 µM | 21.2 µM | 15.3 µM | – | –
C[C@@H]1[C@H]2C[C@@H](C[C@H]1NCc1[nH]cnc1C(C)(C)C)C2(C)C | – | 72.3 µM | 12.9 µM | 8.3 µM | – | –
C[C@@H]1[C@H]2C[C@@H](C[C@H]1NCc1[nH]cnc1C1CC1)C2(C)C | – | 162 µM | 3.8 µM | 3.4 µM | – | –
CCCc1nc[nH]c1CN[C@@H]1C[C@@H]2C[C@H]([C@H]1C)C2(C)C | – | 200 µM | 3.3 µM | 2.5 µM | – | 97.9%
CCCc1nc(C2CC2)[nH]c1CN[C@@H]1C[C@@H]2C[C@H]([C@H]1C)C2(C)C | – | 112 µM | 10.8 µM | 6.9 µM | – | –
C[C@@H]1[C@H]2C[C@@H](C[C@H]1NCc1cnc(C(C)(C)C)[nH]1)C2(C)C | – | 107 µM | 12.4 µM | 8.8 µM | – | –
C[C@@H]1[C@H]2C[C@@H](C[C@H]1NCc1[nH]cnc1-c1ccccc1)C2(C)C | Not Active | 39.7 µM | – | – | – | –
CC(C)Cc1ncc(CN[C@@H]2C[C@@H]3C[C@H]([C@H]2C)C3(C)C)[nH]1 | – | 74.8 µM | 15.2 µM | 8.7 µM | – | –
CCCc1nc(-c2ccccc2)[nH]c1CN[C@@H]1C[C@@H]2C[C@H]([C@H]1C)C2(C)C | – | 143 µM | 15.2 µM | 13.5 µM | – | –
C[C@@H]1[C@H]2C[C@@H](C[C@H]1NCc1cncn1C)C2(C)C | – | – | – | 12 µM | – | –
CCCc1nc(C(C)C)[nH]c1CN[C@@H]1C[C@@H]2C[C@H]([C@H]1C)C2(C)C | – | 156 µM | 13.5 µM | 10.2 µM | – | –
Cc1nc(C(C)C)[nH]c1CN[C@@H]1C[C@@H]2C[C@H]([C@H]1C)C2(C)C | Not Active | 73.1 µM | – | – | – | –
Cc1ncc(CN[C@@H]2C[C@@H]3C[C@H]([C@H]2C)C3(C)C)[nH]1 | Not Active | 202 µM | – | – | – | –
C[C@@H]1[C@H]2C[C@@H](C[C@H]1NCc1cnc(C3CCCCC3)[nH]1)C2(C)C | Not Active | 33.5 µM | – | – | – | –
CCCCc1ncc(CN[C@@H]2C[C@@H]3C[C@H]([C@H]2C)C3(C)C)[nH]1 | Not Active | 70.4 µM | – | – | – | –
CCc1nc(C)c(CN[C@@H]2C[C@@H]3C[C@H]([C@H]2C)C3(C)C)[nH]1 | – | 136 µM | 4.5 µM | 4.1 µM | – | 91.7%
